In ChEMBL document CHEMBL1949580, “Multi-component synthesis and in vitro and in vivo anticancer activity of novel arylmethylene bis-isoxazolo[4,5-b]pyridine-N-oxides” (Eur J Med Chem, 2012):
Values after ≈ are worked out from the molar mass of the structure shown.

Assays:
HeLa = test: Cytotoxicity against human HeLa cells after 48 hrs by MTT assay; type: functional, cell-based
Summary of the method: (§1)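 Cells in medium with 10% FBS, 5% CO₂, 37 °C, seeded from a 1 × 10⁵ cells/mL suspension. Test solutions from DMSO stocks (final <1% DMSO) added after 24 h. Exposure 48 h, then MTT 2.5 mg/mL for 2 h, formazan dissolved in DMSO, read at 490 nm. IC₅₀ is 50% OD reduction versus untreated, from dose-response curves. Mean of three independent determinations.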

[1] = Cytotoxicity against […] after 48 hrs by MTT assay; type: functional, cell-based; settings: Mus musculus, Ehrlich; summary of the method: as §1
MCF7 = test: Cytotoxicity against human MCF7 cells after 48 hrs by MTT assay; type: functional, cell-based; settings: MCF7, 48 h; summary of the method: as §1
[2] = Antitumor activity against […] xenografted in Swiss albino mouse liquid tumor model assessed as change in body weight at 5 mg/kg, ip qd for 9 days measured after 14 days (reference value: 12.2 +/- 0.75 g); type: functional, Ehrlich; settings: route intraperitoneal
Summary of the method: (§2)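 EAC cells (0.2 mL of 2 × 10⁶ cells/mouse) injected ip on day 0. Daily ip dosing began 24 h later. Ten mice per group. Tumor volume, packed cell volume and viable tumor cell count read by Trypan blue method, alongside body weight. Values are mean ± SEM versus tumor control. Cisplatin 5 mg/kg served as the positive control.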

[3] = Anticancer activity against […] xenografted in Swiss albino mouse liquid tumor model assessed as host survival at 5 mg/kg, ip qd for 9 days (reference value: 13.7 +/- 0.03 days); type: functional, Ehrlich; settings: route intraperitoneal
Mus musculus [4] = test: Toxicity in human EAC cells xenografted Swiss albino mouse liquid tumor model assessed as change hemoglobin level at 5 mg/kg, ip qd for 9 days (reference value: 5.75 +/- 0.655 mg); type: organism-based, Ehrlich; parameters: dose 5 mg/kg, route intraperitoneal; settings: in vivo, 216 h
[5] = Anticancer activity against […] xenografted in Swiss albino mouse liquid tumor model assessed as increase in host lifespan at 5 mg/kg, ip qd for 9 days measured after 14 days; type: functional, Ehrlich; settings: route intraperitoneal
[6] = Anticancer activity against […] xenografted in Swiss albino mouse liquid tumor model assessed as tumor volume at 5 mg/kg, ip qd for 9 days measured after 14 days (reference value: 12.1 +/- 0.89 mL); type: functional, Ehrlich; settings: route intraperitoneal; summary of the method: as §2
[7] = Anticancer activity against […] xenografted in Swiss albino mouse liquid tumor model assessed as packed cell volume at 5 mg/kg, ip qd for 9 days measured after 14 days by trypan blue staining (reference value: 2.75 +/- 0.49 mm); type: functional, Ehrlich; settings: route intraperitoneal; summary of the method: as §2
[8] = Anticancer activity against […] xenografted in Swiss albino mouse liquid tumor model assessed as viable tumor cells per 10^7 cells at 5 mg/kg, ip qd for 9 days measured after 14 days by trypan blue staining (reference value: 6.39 +/- 0.51 10^7/mL); type: functional, Ehrlich; settings: route intraperitoneal; summary of the method: as §2
[9] = Antitumor activity against […] xenografted in Swiss albino mouse liquid tumor model assessed as change in body weight at 10 mg/kg, ip qd for 9 days measured after 14 days (reference value: 12.2 +/- 0.75 g); type: functional, Ehrlich; settings: route intraperitoneal; summary of the method: as §2
[10] = Anticancer activity against […] xenografted in Swiss albino mouse liquid tumor model assessed as host survival at 10 mg/kg, ip qd for 9 days (reference value: 13.7 +/- 0.03 days); type: functional, Ehrlich; settings: route intraperitoneal
Mus musculus [11] = test: Toxicity in […] xenografted Swiss albino mouse liquid tumor model assessed as change hemoglobin level at 10 mg/kg, ip qd for 9 days (reference value: 5.75 +/- 0.655 mg); type: organism-based, Ehrlich; parameters: dose 10 mg/kg, route intraperitoneal; settings: in vivo, 216 h
[12] = Anticancer activity against […] xenografted in Swiss albino mouse liquid tumor model assessed as increase in host lifespan at 10 mg/kg, ip qd for 9 days measured after 14 days; type: functional, Ehrlich; settings: route intraperitoneal
[13] = Anticancer activity against […] xenografted in Swiss albino mouse liquid tumor model assessed as tumor volume at 10 mg/kg, ip qd for 9 days measured after 14 days (reference value: 12.1 +/- 0.89 mL); type: functional, Ehrlich; settings: route intraperitoneal; summary of the method: as §2
[14] = Anticancer activity against […] xenografted in Swiss albino mouse liquid tumor model assessed as packed cell volume at 10 mg/kg, ip qd for 9 days measured after 14 days by trypan blue staining (reference value: 2.75 +/- 0.49 mm); type: functional, Ehrlich; settings: route intraperitoneal; summary of the method: as §2
[15] = Anticancer activity against […] xenografted in Swiss albino mouse liquid tumor model assessed as viable tumor cells per 10^7 cells at 10 mg/kg, ip qd for 9 days measured after 14 days by trypan blue staining (reference value: 6.39 +/- 0.51 10^7/mL); type: functional, Ehrlich; settings: route intraperitoneal; summary of the method: as §2
Mus musculus [16] = test: Toxicity in human EAC cells xenografted Swiss albino mouse liquid tumor model assessed as change in RBC cell count at 5 mg/kg, ip qd for 9 days (reference value: 2.74 +/- 0.081 million/mm3); type: organism-based, Ehrlich; parameters: dose 5 mg/kg, route intraperitoneal; settings: in vivo, 216 h
Mus musculus [17] = test: Toxicity in […] xenografted Swiss albino mouse liquid tumor model assessed as change WBC cell count at 5 mg/kg, ip qd for 9 days (reference value: 20.6 +/- 0.545 10^3/mm3); type: organism-based, Ehrlich; parameters: dose 5 mg/kg, route intraperitoneal; settings: in vivo, 216 h
Mus musculus [18] = test: Toxicity in human EAC cells xenografted Swiss albino mouse liquid tumor model assessed as change in RBC cell count at 10 mg/kg, ip qd for 9 days (reference value: 2.74 +/- 0.081 million/mm3); type: organism-based, Ehrlich; parameters: dose 10 mg/kg, route intraperitoneal; settings: in vivo, 216 h
Mus musculus [19] = test: Toxicity in […] xenografted Swiss albino mouse liquid tumor model assessed as change WBC cell count at 10 mg/kg, ip qd for 9 days (reference value: 20.6 +/- 0.545 10^3/mm3); type: organism-based, Ehrlich; parameters: dose 10 mg/kg, route intraperitoneal; settings: in vivo, 216 h
Mus musculus [20] = test: Toxicity in human EAC cells xenografted Swiss albino mouse liquid tumor model assessed as change in lymphocyte cell count at 5 mg/kg, ip qd for 9 days (reference value: 23 +/- 0.567 %); type: organism-based, Ehrlich; parameters: dose 5 mg/kg, route intraperitoneal; settings: in vivo, 216 h
Mus musculus [21] = test: Toxicity in human EAC cells xenografted Swiss albino mouse liquid tumor model assessed as change in lymphocyte cell count at 10 mg/kg, ip qd for 9 days (reference value: 23 +/- 0.567 %); type: organism-based, Ehrlich; parameters: dose 10 mg/kg, route intraperitoneal; settings: in vivo, 216 h
Mus musculus [22] = test: Toxicity in human EAC cells xenografted Swiss albino mouse liquid tumor model assessed as change in neutrophil cell count at 5 mg/kg, ip qd for 9 days (reference value: 73 +/- 1.25 %); type: organism-based, Ehrlich; parameters: dose 5 mg/kg, route intraperitoneal; settings: in vivo, 216 h
Mus musculus [23] = test: Toxicity in human EAC cells xenografted Swiss albino mouse liquid tumor model assessed as change in neutrophil cell count at 10 mg/kg, ip qd for 9 days (reference value: 73 +/- 1.25 %); type: organism-based, Ehrlich; parameters: dose 10 mg/kg, route intraperitoneal; settings: in vivo, 216 h
Mus musculus [24] = test: Toxicity in […] xenografted Swiss albino mouse liquid tumor model assessed as change in monocytes cell count at 5 mg/kg, ip qd for 9 days (reference value: 2.4 +/- 0.12 %); type: organism-based, Ehrlich; parameters: dose 5 mg/kg, route intraperitoneal; settings: in vivo, 216 h
Mus musculus [25] = test: Toxicity in human EAC cells xenografted Swiss albino mouse liquid tumor model assessed as change in monocytes cell count at 10 mg/kg, ip qd for 9 days (reference value: 2.4 +/- 0.12 %); type: organism-based, Ehrlich; parameters: dose 10 mg/kg, route intraperitoneal; settings: in vivo, 216 h

COc1ccc(-c2c[n+]([O-])c3c(C)noc3c2C(c2ccccc2)c2c(-c3ccc(OC)cc3)c[n+]([O-])c3c(C)noc23)cc1
IC50 (HeLa): 47.9 µg/mL (≈ 79.8 µM) | IC50 [1]: 41.7 µg/mL (≈ 69.4 µM) | IC50 (MCF7): 46 µg/mL (≈ 76.5 µM)

COc1ccccc1C(c1c(-c2ccccc2)c[n+]([O-])c2c(C)noc12)c1c(-c2ccccc2)c[n+]([O-])c2c(C)noc12
IC50 (HeLa): 65.5 µg/mL (≈ 115 µM) | IC50 [1]: 51.8 µg/mL (≈ 90.9 µM) | IC50 (MCF7): 57.3 µg/mL (≈ 101 µM)

Cc1noc2c(C(c3ccccc3)c3c(-c4ccccc4O)c[n+]([O-])c4c(C)noc34)c(-c3ccccc3O)c[n+]([O-])c12
IC50 (HeLa): 32.8 µg/mL (≈ 57.3 µM) | IC50 [1]: 36.3 µg/mL (≈ 63.4 µM) | IC50 (MCF7): 33.5 µg/mL (≈ 58.6 µM) | Activity [2]: 11 g | MST [3]: 14.8 days | Activity (Mus musculus [4]): 5.96 mg | Activity [5]: 8.02% | Activity [6]: 10.69 mL | Activity [7]: 2.13 mm | Activity [8]: 5.21 ×10⁷ /ml | Activity [9]: 8.89 g | MST [10]: 18 days | Activity (Mus musculus [11]): 7.02 mg | Activity [12]: 31.38% | Activity [13]: 8.29 mL | Activity [14]: 1.69 mm | Activity [15]: 4.07 ×10⁷ /ml | Activity (Mus musculus [16]): 2.72 million/mm3 | Activity (Mus musculus [17]): 19.9 ×10³ /mm3 | Activity (Mus musculus [18]): 3.3 million/mm3 | Activity (Mus musculus [19]): 18.8 ×10³ /mm3 | Activity (Mus musculus [20]): 26% | Activity (Mus musculus [21]): 40% | Activity (Mus musculus [22]): 65% | Activity (Mus musculus [23]): 51% | Activity (Mus musculus [24]): 2.3% | Activity (Mus musculus [25]): 1.9%

Cc1noc2c(C(c3ccccc3)c3c(-c4ccccc4)c[n+]([O-])c4c(C)noc34)c(-c3ccccc3)c[n+]([O-])c12
IC50 (HeLa): 28.6 µg/mL (≈ 52.9 µM) | IC50 [1]: 26.6 µg/mL (≈ 49.2 µM) | IC50 (MCF7): 31.9 µg/mL (≈ 59 µM) | Activity [2]: 10.41 g | MST [3]: 16.4 days | Activity (Mus musculus [4]): 8.08 mg | Activity [5]: 19.7% | Activity [6]: 7.61 mL | Activity [7]: 1.25 mm | Activity [8]: 4.05 ×10⁷ /ml | Activity [9]: 7.7 g | MST [10]: 22.1 days | Activity (Mus musculus [11]): 9.3 mg | Activity [12]: 61.31% | Activity [13]: 4.5 mL | Activity [14]: 0.94 mm | Activity [15]: 3.27 ×10⁷ /ml | Activity (Mus musculus [16]): 3.02 million/mm3 | Activity (Mus musculus [17]): 18.48 ×10³ /mm3 | Activity (Mus musculus [18]): 3.88 million/mm3 | Activity (Mus musculus [19]): 13.92 ×10³ /mm3 | Activity (Mus musculus [20]): 31% | Activity (Mus musculus [21]): 49% | Activity (Mus musculus [22]): 54% | Activity (Mus musculus [23]): 39% | Activity (Mus musculus [24]): 2% | Activity (Mus musculus [25]): 1.6%

Cc1noc2c(C(c3ccccc3Cl)c3c(-c4ccccc4)c[n+]([O-])c4c(C)noc34)c(-c3ccccc3)c[n+]([O-])c12
IC50 (HeLa): 79 µg/mL (≈ 137 µM) | IC50 [1]: 70.4 µg/mL (≈ 122 µM) | IC50 (MCF7): 72.1 µg/mL (≈ 125 µM)

Cc1noc2c(C(c3ccccc3)c3c(-c4ccc([N+](=O)[O-])cc4)c[n+]([O-])c4c(C)noc34)c(-c3ccc([N+](=O)[O-])cc3)c[n+]([O-])c12
IC50 (HeLa): 80 µg/mL (≈ 127 µM) | IC50 [1]: 75.5 µg/mL (≈ 120 µM) | IC50 (MCF7): 76.2 µg/mL (≈ 121 µM)

Cc1noc2c(C(c3ccc(Cl)cc3)c3c(-c4ccccc4)c[n+]([O-])c4c(C)noc34)c(-c3ccccc3)c[n+]([O-])c12
IC50 (HeLa): 70.7 µg/mL (≈ 123 µM) | IC50 [1]: 60.6 µg/mL (≈ 105 µM) | IC50 (MCF7): 74.3 µg/mL (≈ 129 µM)

Cc1ccc(-c2c[n+]([O-])c3c(C)noc3c2C(c2ccccc2)c2c(-c3ccc(C)cc3)c[n+]([O-])c3c(C)noc23)cc1
IC50 (HeLa): 42 µg/mL (≈ 73.9 µM) | IC50 [1]: 48.4 µg/mL (≈ 85.2 µM) | IC50 (MCF7): 44.3 µg/mL (≈ 77.9 µM)

Cc1noc2c(C(c3ccccc3)c3c(-c4ccc(Cl)cc4)c[n+]([O-])c4c(C)noc34)c(-c3ccc(Cl)cc3)c[n+]([O-])c12
IC50 (HeLa): 70.2 µg/mL (≈ 115 µM) | IC50 [1]: 78.3 µg/mL (≈ 129 µM) | IC50 (MCF7): 79 µg/mL (≈ 130 µM)

Cc1ccccc1C(c1c(-c2ccccc2)c[n+]([O-])c2c(C)noc12)c1c(-c2ccccc2)c[n+]([O-])c2c(C)noc12
IC50 (HeLa): 62.4 µg/mL (≈ 113 µM) | IC50 [1]: 65.1 µg/mL (≈ 117 µM) | IC50 (MCF7): 60.7 µg/mL (≈ 109 µM)
